According to ChEMBL document CHEMBL3621151, “Orally bioavailable Syk inhibitors with activity in a rat PK/PD model” (Bioorg Med Chem Lett, 2015):
Activity calls are given as the source filed them. No cut-off for these calls is given here.

What was measured:
Liver microsome [1] = test: Drug metabolism in rat liver microsomes assessed as pyrazole hydroxylation; format: ADME
[2] = molecular target: T1, Tyrosine-protein kinase SYK (Homo sapiens, UniProt P43405); test: Inhibition of Syk in anti-igM stimulated human Ramos B cells assessed as phospho-BLNK level preincubated for 30 mins followed by anti-IgM stimulation measured after 15 mins by flow cytometric analysis; format: cell-based
[3] = molecular target: T2, Voltage-gated inwardly rectifying potassium channel KCNH2 (Homo sapiens, UniProt Q12809); test: Inhibition of human ERG by binding assay
Liver = test: Drug level in rat liver at 1 mg/kg, iv; format: ADME, organism-based; conditions: in vivo
Outline: (§1)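 Rats received a single iv dose of 1 mg/kg. Compound concentrations were measured in blood, liver and kidney and expressed as ng/g.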

Rattus norvegicus [4] = test: Dose normalized Cmax in Sprague-Dawley rat at 1 mg/kg, iv and 3 mg/kg, po administered as cassette dosing; format: ADME, organism-based; conditions: in vivo
Outline: (§2)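 Cassette dosing in Sprague Dawley rats: iv 1 mg/kg in NMP/PEG200 (3:7) and po 3 mg/kg in CMC/water/Tween (0.5:99:0.5). Dose-normalized values are marked as such.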

[5] = Drug uptake in Lewis rat blood at 3 mg/kg, po measured after 8 hrs; format: ADME, organism-based; conditions: read-out: Drug uptake
Outline: (§3)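 Lewis rats were given a single oral dose of 3 mg/kg. Blood was sampled at 2, 4, 8 and 24 h for compound levels. Ex vivo, peripheral blood monocytes were stimulated through FcγR with anti-CD32 antibody, and SLP76 phosphorylation was quantified as % pSLP76.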

[6] = Drug uptake in Lewis rat blood at 3 mg/kg, po measured after 4 hrs; format: ADME, organism-based; conditions: read-out: Drug uptake; outline: as §3
Liver microsome [7] = test: Drug metabolism in human liver microsomes assessed as pyrazole N-demethylation; format: ADME
[8] = Clearance in Sprague-Dawley rat at 1 mg/kg, iv and 3 mg/kg, po administered as cassette dosing; format: ADME, organism-based; conditions: in vivo; outline: as §2
Rattus norvegicus [9] = test: In vivo inhibition of Syk in Lewis rat assessed as reduction in antiCD32-antibody-induced SLP76 phosphorylation in peripheral blood monocytes at 3 mg/kg, po measured after 2 hrs relative to vehicle-treated control; format: functional; outline: as §3
[10] = molecular target: T2, Voltage-gated inwardly rectifying potassium channel KCNH2; test: Inhibition of human ERG by automated patch clamp assay
Liver microsome [11] = test: Drug metabolism in rat liver microsomes assessed as lactam hydroxylation; format: ADME
Kidney = test: Drug level in rat kidney at 1 mg/kg, iv; format: ADME, organism-based; conditions: in vivo; outline: as §1
[12] = Mean residence time in Sprague-Dawley rat at 1 mg/kg, iv and 3 mg/kg, po administered as cassette dosing; format: ADME, organism-based; conditions: in vivo; outline: as §2
[13] = Drug uptake in Lewis rat blood at 3 mg/kg, po measured after 24 hrs; format: ADME, organism-based; conditions: read-out: Drug uptake; outline: as §3
[14] = Oral bioavailability in Sprague-Dawley rat at 3 mg/kg administered as cassette dosing; format: ADME, organism-based; conditions: in vivo; outline: as §2
[15] = Toxicity in micronucleus (unknown origin) by micronucleus test
[16] = Volume of distribution at steady state in Sprague-Dawley rat at 1 mg/kg, iv and 3 mg/kg, po administered as cassette dosing; format: ADME, organism-based; conditions: in vivo, read-out: Vdss; outline: as §2
Liver microsome [17] = test: Drug metabolism in rat liver microsomes assessed as pyrazole N-demethylation; format: ADME
Liver microsome [18] = test: Drug metabolism in human liver microsomes assessed as lactam hydroxylation; format: ADME
Aurora kinase A = molecular target: T3, Aurora kinase A (Homo sapiens, UniProt O14965); test: Inhibition of aurora A kinase (unknown origin) by enzymatic assay
T3 sequence (O14965 whole entry): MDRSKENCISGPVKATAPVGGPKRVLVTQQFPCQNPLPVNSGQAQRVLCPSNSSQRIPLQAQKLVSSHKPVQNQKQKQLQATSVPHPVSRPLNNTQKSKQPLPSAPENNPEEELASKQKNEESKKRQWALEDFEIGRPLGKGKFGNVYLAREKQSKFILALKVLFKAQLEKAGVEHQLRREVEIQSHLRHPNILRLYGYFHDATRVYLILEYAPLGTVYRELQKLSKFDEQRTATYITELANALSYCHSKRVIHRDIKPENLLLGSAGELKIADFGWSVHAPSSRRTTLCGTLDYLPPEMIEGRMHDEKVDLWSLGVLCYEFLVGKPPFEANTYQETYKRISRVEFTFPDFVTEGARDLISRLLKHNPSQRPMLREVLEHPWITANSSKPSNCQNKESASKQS

[19] = molecular target: T1, Tyrosine-protein kinase SYK
Rattus norvegicus [20] = test: In vivo inhibition of Syk in Lewis rat assessed as reduction in antiCD32-antibody-induced SLP76 phosphorylation in peripheral blood monocytes at 3 mg/kg, po measured after 4 hrs relative to vehicle-treated control; format: functional; outline: as §3
[21] = Drug uptake in Lewis rat blood at 3 mg/kg, po measured after 2 hrs; format: ADME, organism-based; conditions: read-out: Drug uptake; outline: as §3
Rattus norvegicus [22] = test: In vivo inhibition of Syk in Lewis rat assessed as reduction in antiCD32-antibody-induced SLP76 phosphorylation in peripheral blood monocytes at 3 mg/kg, po measured after 8 hrs relative to vehicle-treated control; format: functional; outline: as §3
[23] = molecular target: T1, Tyrosine-protein kinase SYK; test: Inhibition of Syk in anti-CD32 stimulated CD14+ human monocytes in presence of 90% human blood assessed as phospho-SLP76 level preincubated for 30 mins followed by anti-CD32 stimulation measured after 5 mins by flow cytometric analysis
Salmonella typhimurium = test: Toxicity in Salmonella typhimurium by Ames test; format: organism-based; conditions: salmonella enterica subsp. enterica serovar typhimurium
Blood = test: Drug level in rat blood at 1 mg/kg, iv; format: ADME, organism-based; conditions: in vivo; outline: as §1
Aurora kinase B = Aurora kinase B (Homo sapiens, UniProt Q96GD4); test: Inhibition of aurora B kinase (unknown origin) by cell based assay
Rattus norvegicus [24] = test: In vivo inhibition of Syk in Lewis rat assessed as reduction in antiCD32-antibody-induced SLP76 phosphorylation in peripheral blood monocytes at 3 mg/kg, po measured after 24 hrs relative to vehicle-treated control; format: functional, organism-based; outline: as §3
Liver microsome [25] = test: Drug metabolism in human liver microsomes assessed as pyrazole hydroxylation; format: ADME

T2 sequence (Q12809 whole entry): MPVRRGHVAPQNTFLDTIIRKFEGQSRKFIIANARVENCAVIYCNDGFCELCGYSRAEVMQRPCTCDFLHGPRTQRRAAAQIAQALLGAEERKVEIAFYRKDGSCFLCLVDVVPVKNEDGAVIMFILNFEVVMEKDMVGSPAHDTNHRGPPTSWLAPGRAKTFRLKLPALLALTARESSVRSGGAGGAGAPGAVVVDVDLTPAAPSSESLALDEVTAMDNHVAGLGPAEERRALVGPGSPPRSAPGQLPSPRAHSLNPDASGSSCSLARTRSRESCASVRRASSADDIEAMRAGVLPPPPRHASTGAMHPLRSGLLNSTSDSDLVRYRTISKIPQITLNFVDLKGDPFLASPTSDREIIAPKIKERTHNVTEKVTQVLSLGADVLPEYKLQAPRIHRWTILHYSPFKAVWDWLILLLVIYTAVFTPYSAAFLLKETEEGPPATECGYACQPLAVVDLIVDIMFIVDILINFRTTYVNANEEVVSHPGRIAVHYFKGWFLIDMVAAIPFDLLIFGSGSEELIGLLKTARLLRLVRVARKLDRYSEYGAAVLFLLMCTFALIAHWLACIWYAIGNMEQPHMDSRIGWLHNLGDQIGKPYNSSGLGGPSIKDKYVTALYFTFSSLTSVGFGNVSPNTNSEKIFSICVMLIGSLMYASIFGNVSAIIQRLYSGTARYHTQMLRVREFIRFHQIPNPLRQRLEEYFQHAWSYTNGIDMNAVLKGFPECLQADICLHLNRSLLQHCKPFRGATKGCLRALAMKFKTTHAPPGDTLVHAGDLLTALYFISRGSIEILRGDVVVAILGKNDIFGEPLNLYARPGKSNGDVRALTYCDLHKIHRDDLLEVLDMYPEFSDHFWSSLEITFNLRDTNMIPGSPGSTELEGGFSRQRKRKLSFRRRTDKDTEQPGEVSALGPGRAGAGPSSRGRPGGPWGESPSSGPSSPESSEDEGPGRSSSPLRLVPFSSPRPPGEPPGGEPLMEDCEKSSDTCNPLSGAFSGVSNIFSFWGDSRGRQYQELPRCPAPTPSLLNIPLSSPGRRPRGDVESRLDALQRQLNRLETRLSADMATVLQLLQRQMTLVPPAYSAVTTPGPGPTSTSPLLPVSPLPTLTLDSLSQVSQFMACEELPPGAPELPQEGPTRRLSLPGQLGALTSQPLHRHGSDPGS
Chain of Aurora kinase B (Q96GD4 whole entry): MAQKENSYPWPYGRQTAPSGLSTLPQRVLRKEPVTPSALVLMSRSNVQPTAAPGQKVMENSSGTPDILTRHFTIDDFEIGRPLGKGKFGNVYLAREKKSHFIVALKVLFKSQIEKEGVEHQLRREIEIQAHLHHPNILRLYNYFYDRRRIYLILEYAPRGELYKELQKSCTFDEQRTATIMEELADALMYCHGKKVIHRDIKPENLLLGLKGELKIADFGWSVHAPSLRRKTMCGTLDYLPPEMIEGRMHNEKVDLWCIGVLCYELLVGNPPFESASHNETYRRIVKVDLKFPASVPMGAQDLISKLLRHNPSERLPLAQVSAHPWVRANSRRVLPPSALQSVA

In the case of `C[C@@H](Oc1nc(-c2cnn(C(F)F)c2)cc2ncsc12)[C@H]1CNC(=O)O1`, the Drug metabolism (Liver microsome [1]) is reported as “metabolite_detected”, the IC50 [2] is reported as 284 nM and the IC50 [3] is reported as > 30000 nM. For the same compound, the Drug uptake (Liver) was 2134 ng/g, the Cmax/dose (Rattus norvegicus [4]) was 917 nM and the concentration at 8 h [5] was 827 nM. For the same compound, the concentration at 4 h [6] was 1340 nM, the Drug metabolism (Liver microsome [7]) was “metabolite_detected” and the clearance [8] was 4 mL/min/kg. For the same compound, the inhibition in vivo at 3 mg/kg (Rattus norvegicus [9]) was 78%, the IC50 [10] was > 30000 nM and the Drug metabolism (Liver microsome [11]) was “metabolite_detected”. For the same compound, the Drug uptake (Kidney) was 1433 ng/g, the MRT [12] was 6 h and the concentration at 24 h [13] was 40 nM. The bioavailability [14] was 88%, the Activity [15] was “Toxic” and the Vd [16] was 1.3 L/kg. For the same compound, the Drug metabolism (Liver microsome [17]) was “metabolite_detected”, the Drug metabolism (Liver microsome [18]) was “metabolite_detected” and the IC50 (Aurora kinase A) was 57 nM. It also gave an IC50 [19] of 38 nM, an inhibition in vivo at 3 mg/kg (Rattus norvegicus [20]) of 79% and a concentration at 2 h [21] of 1930 nM. The inhibition in vivo at 3 mg/kg (Rattus norvegicus [22]) was 60%, the IC50 [23] was 522 nM and the Activity (Salmonella typhimurium) was “Non-toxic”. The Drug uptake (Blood) was 1014 ng/g, the IC50 (Aurora kinase B) was 110 nM and the inhibition (Rattus norvegicus [24]) was “inactive”. The Drug metabolism (Liver microsome [25]) was “metabolite_detected”.
